From PubChem BioAssay
Hits are enriched below; roughly 4.7% of the tested compounds scored in any of these assays.
KCC2 mod – KCC2 cotransporter modulators, thallium flux, primary screen, cell-based, HEK293 KCC2, FluoZin-2 fluorescence, MLSMR; Solute carrier family 12 member 5 (Homo sapiens), Q9H2X9; KCC2 cells, thallium flux FluoZin-2 fluorescence; B-score of Tl+ flux slope (higher = more flux/activation; lower = inhibition) at 10 µM; 2.2% of 190,000 active;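 active = thallium flux slope and its plate-corrected score both differing from the plate sample mean at a set confidence after two filtering rounds, in either direction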;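 also: slope of fluorescence scaled to starting intensity during 10 to 20 s after thallium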
MrgX1 ag – agonists of human MrgX1 receptor, primary screen, HEK293 cells, Fluo-4 calcium flux | Mas-related G-protein coupled receptor member X1 (Homo sapiens), Q96LB2 | Fluo-4 calcium fluorescence, agonist mode; hits give high values | B-score at 10 µM | 0.44% of 310,000 active;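 active = calcium response B-score plate-corrected fluorescence ratio at least 3 library SD, with starting fluorescence B-score inside 5 SD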
Target sequence (Q96LB2 whole entry, looked up): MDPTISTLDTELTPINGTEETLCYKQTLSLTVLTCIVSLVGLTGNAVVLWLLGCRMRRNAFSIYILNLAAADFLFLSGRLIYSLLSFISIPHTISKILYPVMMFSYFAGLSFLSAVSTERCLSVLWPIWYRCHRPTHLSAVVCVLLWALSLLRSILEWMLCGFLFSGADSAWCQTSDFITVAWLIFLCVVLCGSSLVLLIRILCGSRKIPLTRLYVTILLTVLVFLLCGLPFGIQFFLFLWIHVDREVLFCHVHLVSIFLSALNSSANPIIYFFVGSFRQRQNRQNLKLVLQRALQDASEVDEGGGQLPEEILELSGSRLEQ
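Test system: Stable human MrgX1 HEK293 cell line | Schedule: Overnight plating before 1 h dye loading | Read-out basis: Baseline-normalised fluorescence change ratio, B-scored | Detection: Kinetic calcium dye fluorescence, Fluo-4 NW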
MrgX1 PAM – positive allosteric modulators of MrgX1, primary screen, HEK293 cells, Fluo-4 calcium flux | AID 588675, 2011 | Mas-related G-protein coupled receptor member X1 (Homo sapiens), Q96LB2 | 0.63% of 310,000 active | FDSS; hits give high values | B-score at 10 µM;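 active = plate-corrected calcium response at least 3 library SD above typical, normal starting fluorescence, not activating the receptor alone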;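 also: compound read alongside a low EC10 to EC30 dose of BAM8-22 agonist; peak minus trough fluorescence over baseline measured at the second addition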
RGS4 block – RGS4 inhibitors, primary screen, cell-based, HEK293 M3R inducible RGS4, calcium flux; Regulator of G-protein signaling 4 (Homo sapiens), P49798; Fluo-4 calcium flux; hits give high values; triggered by carbachol at its EC20; B-score at 10 µM; 0.45% of 310,000 active; AID 463165, 2010;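 active = B-score, a plate-corrected calcium signal, over three deviations above library mean, with baseline fluorescence within five deviations of library mean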;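 also: RGS4 expression induced by doxycycline in cells with stable M3 receptor; B-score is computed from the integrated fluorescence ratio over baseline after carbachol; higher B-score means a larger calcium signal and so more RGS4 inhibition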
Target sequence (P49798 whole entry, looked up): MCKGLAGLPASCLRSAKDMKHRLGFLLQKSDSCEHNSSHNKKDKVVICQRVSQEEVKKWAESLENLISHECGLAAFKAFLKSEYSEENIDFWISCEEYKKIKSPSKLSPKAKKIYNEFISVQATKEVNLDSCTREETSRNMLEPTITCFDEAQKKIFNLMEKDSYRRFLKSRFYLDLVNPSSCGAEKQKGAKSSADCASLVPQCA
MrgX1 antag – antagonists of human MrgX1 receptor, primary screen, HEK293 cells, Fluo-4 calcium flux; BAM8-22 antagonism; hits give low values; B-score at 10 µM; 1.3% of 310,000 active; Mas-related G-protein coupled receptor member X1 (Homo sapiens), Q96LB2;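 active = calcium-response B-score plate-corrected more than 3 library SD below zero, starting fluorescence within 5 deviations, no agonist response on first addition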;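 also: peak minus trough fluorescence over baseline after final BAM8-22 challenge near maximal dose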
RGS4 act – RGS4 potentiators or activators, primary screen, cell-based, HEK293 M3R inducible RGS4, calcium flux. B-score at 10 µM. AID 463111, 2010. carbachol calcium flux Fluo4; hits give low values. 0.92% of 310,000 active;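 active = B-score of the integrated calcium signal more than 4 SD below the library mean, with starting fluorescence not abnormally high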;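 also: negative B-score means reduced calcium response which marks RGS4 activation or potentiation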
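Also added: carbachol at ECmax as muscarinic agonist stimulus; Assay system: HEK293 cells with stable M3R and inducible RGS4; Timing: overnight RGS4 induction, 30 min dye load 37 °C, 20 min compound RT; Measured by: Fluo4-AM (2 µM) calcium-flux fluorescence, kinetic read.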
KCC2 secondary – KCC2 modulators in sodium-free buffer, confirmation, cell-based, HEK293 KCC2, thallium flux, secondary assay; shares compounds with KCC2 mod; FluoZin2 fluorescence; hits give high values; normalised thallium flux (F/F0 slope) at 10 µM; 15% of 3,700 active; AID 1713, 2009;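 active = thallium flux slope above the same plate's solvent-only control mean plus 3 SD; inconclusive = the two replicate wells disagree; inactive = no significant difference from solvent-only control wells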
KCC2 bumet counter – thallium flux persisting under bumetanide in KCC2 cells, confirmation, counter-screen for KCC2 modulator project, cell-based, HEK293 KCC2, FluoZin2, secondary assay 3; shares compounds with KCC2 mod; HEK293-KCC2 + bumetanide/ouabain; hits give high values; normalized thallium flux at 10 µM; 49% of 3,700 active; AID 1714, 2009;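 active = thallium entry rate above the same plate's blocked-transporter control wells by more than 3 SD; inconclusive = the two repeat wells disagree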;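 also: raw slope of fluorescence over initial fluorescence between 10 and 20 s after thallium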
KCC2 secondary2 – KCC2 modulators without ouabain present, confirmation, cell-based, HEK293 KCC2, thallium flux, FluoZin2, secondary assay 2; shares compounds with KCC2 mod; thallium flux FluoZin2 fluorescence; actives lie on both sides; F/F0 rise rate, 10–20 s post-thallium; normalized thallium flux at 10 µM; 23% of 3,700 active; AID 1715, 2009;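 active = thallium flux slope more than 3 SD above or below the plate's solvent-only control mean, mostly below; inconclusive = the two repeat wells disagreed; inactive = no significant shift from solvent-only controls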;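 also: raw slope with 0.1% DMSO as baseline and bumetanide as block control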
HEK counter1 – thallium flux modulation in parental HEK cells, confirmation, counter-screen for KCC2 modulator project, cell-based, counterscreen 1; 46% of 3,700 active; thallium flux rate (normalised fluorescence) at 10 µM; AID 1716, 2009; HEK293 parental cells, thallium flux FluoZin2, ouabain; baseline-ratio fluorescence slope, 10–20 s after thallium; shares compounds with KCC2 mod;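 active = thallium flux rate significantly above the same plate's solvent-only control wells, beyond their mean plus 3 SD; inconclusive = the two replicate wells gave conflicting results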
KCC2 retest ouab – KCC2 inhibitors and activators, ouabain retest, confirmation, HEK-KCC2 cells; shares compounds with KCC2 mod; raw Tl+ flux slope (below DMSO = inhibition, above = activation) at 10 µM; HEK293-KCC2, thallium flux FluoZin2 fluorescence; bidirectional: low = inhibitor, high = activator; 48% of 3,700 active; AID 1717, 2009;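 active = thallium flux slope beyond 3 SD from same-plate DMSO control mean in most replicates, usually higher, sometimes lower; inconclusive = repeat tests gave conflicting results; inactive = no significant difference from controls in most replicates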;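 also: slope of initial-normalized fluorescence between seconds 10 and 20 after thallium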
HEK counter2 – native HEK Tl+ uptake effects, second counter-screen – HEK cells, counterscreen 2, counter-screen for KCC2 modulator project, confirmation; AID 1718, 2009; HEK293 parental, thallium flux FluoZin-2 fluorescence slope; thallium flux slope at 10 µM; shares compounds with KCC2 mod; 33% of 3,700 active;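 active = thallium flux slope above the same plate's solvent-control mean plus 3 SD in both duplicate wells; inconclusive = duplicate wells that disagreed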;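 also: run without ouabain in cells lacking the KCC2 cotransporter; slope of fluorescence scaled to its starting value between 10 and 20 s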
Numbers without * were called inactive; i = inactive; ? = inconclusive; . = no result shown.

SMILES | KCC2 mod | MrgX1 ag | MrgX1 PAM | RGS4 block | MrgX1 antag | RGS4 act | KCC2 secondary | KCC2 bumet counter | KCC2 secondary2 | HEK counter1 | KCC2 retest ouab | HEK counter2
COc1ccc(C(=O)NC(CC(C)C)C(=O)O)cc1OC (configuration not stated) | -0.175 | i | i | i | i | i | . | . | . | . | . | .
C/C(=N\NC(=S)Nc1ccc(F)cc1)C1CC1 | 8.39* | i | i | i | i | i | 0.00754 | 0.0236* | 0.0362 | 0.0181* | 0.0277* | 0.0217*
S=C(NCc1ccncc1)Nc1cccc(Cl)c1 | 0.225 | i | i | i | i | i | . | . | . | . | . | .
CCn1c(SCc2ccccc2F)nnc1-c1ccncc1 | . | i | i | i | i | i | . | . | . | . | . | .
CC(SCc1nc2sc3c(c2c(=O)[nH]1)CCCC3)C(=O)Nc1ccccn1 (configuration not stated) | . | i | i | i | i | i | . | . | . | . | . | .
NC(CO)C12CC3CC(CC(C3)C1)C2 (configuration not stated) | 0.504 | i | i | i | i | i | . | . | . | . | . | .
CCOC(=O)CSc1nnc(-c2c[nH]c3ccccc23)o1 | . | i | i | i | i | i | . | . | . | . | . | .
Cc1[nH]n(-c2ccccc2)c(=O)c1C=Nc1cccc(F)c1 | 4.64* | i | i | i | i | i | 0.012 | 0.033* | 0.0297 | 0.0164* | 0.0282 | ?
CCCC(C(=O)Nc1ccncc1)c1ccccc1 (configuration not stated) | . | i | i | i | i | i | . | . | . | . | . | .
COc1ccc(N2CCN(C(=O)CCc3nnc4ccc(N5CCOCC5)nn34)CC2)cc1 | . | i | i | i | i | i | . | . | . | . | . | .
CC(C)(C)c1ccc(C(=O)CC(=O)c2cc(Cl)ccc2O)cc1 | 4.36* | i | i | i | i | i | 0.0055 | 0.0178* | 0.0354 | 0.0227* | 0.0253* | 0.0167*
CCC1(c2ccccc2)NC(=S)N(c2ccc(C)c(C)c2)N1 (configuration not stated) | 41.8* | i | i | i | i | i | 0.0422* | 0.106* | 0.0382 | 0.0553* | 0.0595* | 0.0171*
CCCn1nnc(NC(=S)NC(=O)c2ccc(-c3ccc(Br)cc3)o2)n1 | 18.7* | i | i | i | i | i | ? | 0.0152* | 0.0284 | 0.0149* | 0.057* | 0.0106
COc1ccc(-c2csc(NC(=S)NC(=O)c3cccs3)n2)cc1OC | 31.4* | . | . | i | . | -7.27* | 0.01* | 0.0458* | 0.0561* | 0.0445* | 0.0476* | 0.0444*
Cc1ccc(-c2nn(-c3ccccc3)cc2/C=N/n2c(-c3cccs3)n[nH]c2=S)cc1 | 4.58* | i | i | i | i | i | 0.0106 | 0.00941* | 0.0301 | 0.0183* | 0.0211 | 0.0118
NC(=O)C1CCN(CC(=O)Nc2ccc(S(=O)(=O)N3CCOCC3)cc2)CC1 | . | i | i | i | i | i | . | . | . | . | . | .
CCN1CCN(S(=O)(=O)c2c[nH]c(C(=O)OC)c2)CC1 | . | i | i | i | i | i | . | . | . | . | . | .
Cc1sc2nc(SCc3nnc(-c4cccs4)o3)n(C3CCCC3)c(=O)c2c1C | 10.3* | i | i | i | i | i | 0.0165* | 0.0461* | 0.0343 | 0.019* | 0.0307 | 0.014*
C#CCOc1ccc2c3c(c(=O)oc2c1)CCCC3 | . | i | i | i | i | i | . | . | . | . | . | .
O=C1NC[C@@H](Cc2cccc3ccccc23)N(CC2CCCCC2)C1=O | -2.99* | i | i | i | i | i | 0.00541 | 0.00466 | 0.0244* | 0.00696 | 0.016 | 0.00933
CCc1cc2c(cc3c(=O)n(CC(=O)N4CCN(c5ccccn5)CC4)nc(CC)n32)s1 | . | i | i | i | i | i | 0.00775 | 0.00455 | 0.0304 | 0.00731 | 0.0161 | 0.00966
CCn1c(SCC(=O)C(C)(C)C)nnc1-c1cnccn1 | -0.603 | i | i | i | i | i | . | . | . | . | . | .
CCc1ccc(OCCNC(=O)c2ccccc2SCc2ccc(F)cc2)cc1 | -8.79* | i | i | i | i | i | 0.00816 | 0.00647 | 0.0234* | 0.00649 | 0.0131* | 0.0093
COc1ccc(NC(=S)NC(=O)/C=C/c2ccco2)cc1 | 4.39* | i | i | i | i | i | 0.0101 | 0.0164* | 0.0367 | ? | ? | 0.0121
C/C(=N\NC(=S)NCc1ccccc1)c1ccc2ccccc2c1 | 6* | i | i | i | i | i | 0.00854 | 0.0192* | 0.0273 | 0.00851* | ? | 0.00931
